Test results published in ChEMBL document CHEMBL1287642, “Synthesis, antiviral activity and cytotoxicity evaluation of Schiff bases of some 2-phenyl quinazoline-4(3)H-ones” (Eur J Med Chem, 2010).
In brackets after ≈: the same amount, converted by molar mass.

Tests used:
[1] = (§1) Cytotoxicity against MDCK cells by MTS assay; assay type: cell-based, Canis lupus familiaris; conditions: dog, MDCK cells
Summary of the method: (§2)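 In Madin Darby canine kidney cells, the 50% cytotoxic concentration was derived from cell viability measured by the colorimetric formazan-based MTS assay.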

[2] = Cytotoxicity against MDCK cells assessed as minimum concentration required to cause microscopically detectable alteration after 2 days; assay type: cell-based, Canis lupus familiaris; conditions: dog, read-out: Activity
[3] = system: Influenza B virus; assay: Antiviral activity against influenza B virus infected in MDCK cells assessed as protection against virus-induced cytopathogenicity after 2 days; assay type: functional, organism-based
Summary of the method: (§3)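 Infected MDCK cells were treated. […] N.A. means not active at the highest concentration tested or at a subtoxic concentration.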

[4] = system: Influenza B virus; assay: Antiviral activity against influenza B virus infected in MDCK cells assessed as cell viability after 2 days by MTS assay; assay type: functional, organism-based
[5] = Cytotoxicity against human HEL cells assessed as minimum concentration required to cause microscopically detectable alteration after 2 days; assay type: cell-based; conditions: read-out: Activity
[6] = system: Human alphaherpesvirus 1; assay: Antiviral activity against Herpes simplex virus-1 KOS infected in human HEL cells assessed as protection against virus-induced cytopathogenicity after 2 days; assay type: functional, organism-based; conditions: Human alphaherpesvirus 1, KOS, 48 h
[7] = system: Human alphaherpesvirus 2; assay: Antiviral activity against Herpes simplex virus-2 G infected in human HEL cells assessed as protection against virus-induced cytopathogenicity after 2 days; assay type: functional, organism-based; conditions: Human alphaherpesvirus 2, strain G, 48 h
[8] = system: Vesicular stomatitis virus; assay: Antiviral activity against Vesicular stomatitis virus infected in human HEL cells assessed as protection against virus-induced cytopathogenicity after 2 days; assay type: functional, organism-based; conditions: 48 h
[9] = system: Human alphaherpesvirus 1; assay: Antiviral activity against acyclovir-resistant TK deficient Herpes simplex virus-1 KOS infected in human HEL cells assessed as protection against virus-induced cytopathogenicity after 2 days; assay type: functional, organism-based; conditions: Human alphaherpesvirus 1, KOS, 48 h
[10] = Cytotoxicity against african green monkey Vero cells assessed as minimum concentration required to cause microscopically detectable alteration after 2 days; assay type: cell-based; conditions: chlorocebus sabaeus, read-out: Activity
[11] = system: Human respirovirus 3; assay: Antiviral activity against Para influenza-3 virus infected in african green monkey Vero cells assessed as protection against virus-induced cytopathogenicity after 2 days; assay type: functional, organism-based; conditions: Human respirovirus 3, Vero, 48 h
[12] = system: Mammalian orthoreovirus 1; assay: Antiviral activity against Reovirus-1 infected in african green monkey Vero cells assessed as protection against virus-induced cytopathogenicity after 2 days; assay type: functional, organism-based; conditions: Mammalian orthoreovirus 1, Vero, 48 h
[13] = system: Sindbis virus; assay: Antiviral activity against Sindbis virus infected in african green monkey Vero cells assessed as protection against virus-induced cytopathogenicity after 2 days; assay type: functional, organism-based; conditions: 48 h
[14] = system: Coxsackievirus B4; assay: Antiviral activity against Coxsackie virus B4 infected in african green monkey Vero cells assessed as protection against virus-induced cytopathogenicity after 2 days; assay type: functional, organism-based; conditions: Enterovirus B, 48 h
[15] = system: Punta Toro virus; assay: Antiviral activity against Punta Toro virus infected in african green monkey Vero cells assessed as protection against virus-induced cytopathogenicity after 2 days; assay type: functional, organism-based; conditions: 48 h
[16] = Cytotoxicity against cat CRFK cells by MTS assay; assay type: cell-based, Felis catus; conditions: crfk
Summary of the method: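 In uninfected CRFK cells, the 50% cytotoxic concentration was derived from cell viability measured by the colorimetric formazan-based MTS assay.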

[17] = system: Feline infectious peritonitis virus; assay: Antiviral activity against Feline coronavirus FIPV infected in cat CRFK cells assessed as protection against virus-induced cytopathogenicity after 2 days by MTS assay; assay type: functional, cell-based; conditions: Alphacoronavirus 1, CRFK, 48 h
[18] = system: Felid alphaherpesvirus 1; assay: Antiviral activity against Feline herpes virus infected in cat CRFK cells assessed as protection against virus-induced cytopathogenicity after 2 days by MTS assay; assay type: functional, organism-based; conditions: Felid alphaherpesvirus 1, CRFK, 48 h
[19] = Cytotoxicity against human HeLa cells assessed as minimum concentration required to cause microscopically detectable alteration after 2 days; assay type: cell-based; conditions: read-out: Activity
[20] = system: Vesicular stomatitis virus; assay: Antiviral activity against Vesicular stomatitis virus infected in human HeLa cells assessed as protection against virus-induced cytopathogenicity after 2 days; assay type: functional, organism-based; conditions: 48 h
[21] = system: Coxsackievirus B4; assay: Antiviral activity against Coxsackie virus B4 infected in human HeLa cells assessed as protection against virus-induced cytopathogenicity after 2 days; assay type: functional, organism-based; conditions: Enterovirus B, 48 h
[22] = system: Respiratory syncytial virus; assay: Antiviral activity against Respiratory syncytial virus infected in human HeLa cells assessed as protection against virus-induced cytopathogenicity after 2 days; assay type: functional, organism-based; conditions: 48 h
[23] = Selectivity index, ratio of minimum concentration required to cause microscopically detectable alteration in human HEL cells to EC50 for Herpes simplex virus-1 KOS; assay type: toxicity, cell-based; conditions: read-out: Selectivity Index
Summary of the method: (§4)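 Cytotoxicity was taken as the concentration causing a microscopically detectable change in normal cell morphology (Vero or HEL). […] The selectivity index is the first divided by the second.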

[24] = Selectivity index, ratio of minimum concentration required to cause microscopically detectable alteration in human HEL cells to EC50 for Herpes simplex virus-2 G; assay type: toxicity, cell-based; conditions: read-out: Selectivity Index; summary of the method: as §4
[25] = Selectivity index, ratio of minimum concentration required to cause microscopically detectable alteration in human HEL cells to EC50 for acyclovir-resistant TK deficient Herpes simplex virus-1 KOS; assay type: toxicity, cell-based; conditions: read-out: Selectivity Index; summary of the method: as §4
[26] = Selectivity index, ratio of minimum concentration required to cause microscopically detectable alteration in human HEL cells to EC50 for acyclovir-resistant TK deficient Vaccina virus; assay type: toxicity, cell-based; conditions: read-out: Selectivity Index; summary of the method: as §4
[27] = system: Influenza A virus; assay: Antiviral activity against influenza A virus H1N1 infected in MDCK cells assessed as protection against virus-induced cytopathogenicity at 100 ug/ml after 2 days; assay type: functional, organism-based; summary of the method: as §3
[28] = system: Influenza A virus; assay: Antiviral activity against Influenza A virus H3N2 infected in MDCK cells assessed as protection against virus-induced cytopathogenicity at 100 ug/ml after 2 days; assay type: functional, organism-based; summary of the method: as §3
[29] = system: Influenza B virus; assay: Antiviral activity against influenza B virus infected in MDCK cells assessed as protection against virus-induced cytopathogenicity at 100 ug/ml after 2 days; assay type: functional, organism-based; summary of the method: as §3
[30] = system: MDCK; assay: as §1; assay type: cell-based, Canis lupus familiaris; conditions: dog, mdck; summary of the method: as §2
[31] = system: Influenza A virus; assay: Antiviral activity against influenza A virus H1N1 infected in MDCK cells assessed as cell viability at 100 ug/ml after 2 days by MTS assay; assay type: functional, organism-based
[32] = system: Influenza A virus; assay: Antiviral activity against Influenza A virus H3N2 infected in MDCK cells assessed as cell viability at 100 ug/ml after 2 days by MTS assay; assay type: functional, organism-based
[33] = system: Influenza B virus; assay: Antiviral activity against influenza B virus infected in MDCK cells assessed as cell viability at 100 ug/ml after 2 days by MTS assay; assay type: functional, organism-based

NC12CC3CC(CC(C3)C1)C2 [AMANTADINE]
CC50 [1]: > 1000 µg/mL
MCC at 48 h [2]: > 1000 µg/mL
EC50 [3]: Not Active
EC50 [4]: Not Active

COc1ccc(/C=N/n2c(-c3ccccc3)nc3ccccc3c2=O)cc1
MCC at 48 h [5]: > 100 µg/mL
EC50 [6]: 9 µg/mL (≈ 25.3 µM)
EC50 [7]: 8 µg/mL (≈ 22.5 µM)
EC50 [8]: > 100 µg/mL
EC50 [9]: 9 µg/mL (≈ 25.3 µM)
MCC at 48 h [10]: 100 µg/mL
EC50 [11]: > 20 µg/mL
EC50 [12]: > 20 µg/mL
EC50 [13]: > 20 µg/mL
EC50 [14]: > 20 µg/mL
EC50 [15]: > 20 µg/mL
CC50 [16]: 13.7 µg/mL (≈ 38.5 µM)
EC50 [17]: > 4 µg/mL
EC50 [18]: > 4 µg/mL
MCC at 48 h [19]: 20 µg/mL
EC50 [20]: > 4 µg/mL
EC50 [21]: > 4 µg/mL
EC50 [22]: > 4 µg/mL
selectivity ratio [23]: 11
selectivity ratio [24]: 13
selectivity ratio [25]: 11
selectivity ratio [26]: 11
EC50 [27]: Not Active
EC50 [28]: Not Active
EC50 [29]: Not Active
CC50 [30]: 8.2 µg/mL (≈ 23.1 µM)
MCC at 48 h [2]: 20 µg/mL
EC50 [31]: Not Active
EC50 [32]: Not Active
EC50 [33]: Not Active

O=c1c2ccccc2nc(-c2ccccc2)n1/N=C/c1ccc(O)cc1
MCC at 48 h [5]: 100 µg/mL
EC50 [6]: > 20 µg/mL
EC50 [7]: > 20 µg/mL
EC50 [8]: > 20 µg/mL
EC50 [9]: > 20 µg/mL
MCC at 48 h [10]: 100 µg/mL
EC50 [11]: > 20 µg/mL
EC50 [12]: > 20 µg/mL
EC50 [13]: > 20 µg/mL
EC50 [14]: > 20 µg/mL
EC50 [15]: > 20 µg/mL
CC50 [16]: 59.5 µg/mL (≈ 174 µM)
EC50 [17]: > 20 µg/mL
EC50 [18]: > 20 µg/mL
MCC at 48 h [19]: 100 µg/mL
EC50 [20]: > 20 µg/mL
EC50 [21]: > 20 µg/mL
EC50 [22]: > 20 µg/mL
EC50 [27]: Not Active
EC50 [28]: Not Active
EC50 [29]: Not Active
CC50 [30]: 10.2 µg/mL (≈ 29.9 µM)
MCC at 48 h [2]: 20 µg/mL
EC50 [31]: Not Active
EC50 [32]: Not Active
EC50 [33]: Not Active
